Most compounds without a hit are left out; they make up all but 3% or so of the library.
SIRT5 block – inhibitors of human sirtuin-5 desuccinylase; Purified SirT5, succinyl-peptide AMC, trypsin-coupled fluorescence; 330,000 tested, 1.1% active; Q9NXA8; AID 652115; inhibition, % at 15 µM; in the data active = inhibition above about 15%
Target sequence (Q9NXA8 whole entry, looked up): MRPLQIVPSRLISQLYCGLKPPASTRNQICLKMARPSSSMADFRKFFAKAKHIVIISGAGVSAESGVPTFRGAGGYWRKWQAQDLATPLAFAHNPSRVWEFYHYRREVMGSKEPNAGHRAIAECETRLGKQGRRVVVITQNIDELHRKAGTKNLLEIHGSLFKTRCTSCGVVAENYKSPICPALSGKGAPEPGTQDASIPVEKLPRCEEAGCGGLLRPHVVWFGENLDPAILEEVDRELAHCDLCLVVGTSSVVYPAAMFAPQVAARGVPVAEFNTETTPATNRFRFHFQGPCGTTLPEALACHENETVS
rRNA inh HTS – selective bacterial rRNA inhibition in E. coli; E. coli WT GFP vs humanized-ribosome RFP mutants, fluorescence, 24 h; stronger effect = lower value; DMSO median 0, no signal -100; GFP signal change (wild-type ribosome), % (no concentration beside the values); 350,000 tested, 1.6% active; AID 720706;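 active = significant combined selectivity score with lowered wild-type GFP, culture density cut under 30%, mutant RFP and density less affected; inactive = any of these conditions unmet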
Statin myotox sup – protects C2C12 myotubes from simvastatin toxicity. ATP luminescence, 48 h; scaled: DMSO 0, geranylgeraniol control 100. 330,000 tested, 0.78% active. rescue of ATP level, % at 7.49 µM;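 active = mean ATP rescue above about 67%, or every replicate alone reaching that limit, limit read from the data, passing the limit was not always enough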;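 also: myotubes were challenged with 10 µM simvastatin during compound exposure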
Cneo AK release – Cryptococcus neoformans lysis via adenylate kinase release; AID 651654; C. neoformans lysis, adenylate kinase release luminescence, 4 h; normalised: neutral wells 0, clomiphene wells 100; 360,000 tested, 0.2% active; lysis activity, % at 15 µM;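 active = mean lysis activity across replicates of at least 80%, whatever share of replicates individually reach that level; inactive = mean lysis activity below 80%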
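Material – Cryptococcus neoformans yeast cells · Quantity – 5 × 10^6 yeast cells/mL · Buffer or medium – YPD medium · Compound – single dose · Timing – 4 h static compound exposure, 37 °C, read 1 h post-reagent · Signal – adenylate kinase release luminescence · Read-out basis – lysis from increased AK signal · Benchmarks – Clomiphene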
S100A4 MyoIIA – inhibitors of human S100A4 binding to myosin IIA peptide; 360,000 tested, 0.14% active; inhibition, % at 10.7 µM; P26447; S100A4/TAMRA-MyoIIA peptide fluorescence polarization;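 active = mean inhibition of at least 70% across replicates, with every replicate also reaching that level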
Target sequence (P26447 whole entry, looked up): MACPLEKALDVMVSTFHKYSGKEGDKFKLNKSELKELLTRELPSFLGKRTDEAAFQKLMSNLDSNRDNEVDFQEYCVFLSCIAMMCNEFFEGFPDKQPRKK
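Material: S100A4 monomer protein | Medium: HEPES pH 7.2 with CaCl2, KCl, NaCl, DTT, Triton | Reagent: Labelled myosin peptide probe, 5 nM | Doses: One dose per compound | Times: 5 min incubation before reading | Benchmarks: Neutral control DMSO, positive control TFP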
PGC1a acetyl inh – lowers PGC1a acetylation signal in U2OS cells | AlphaScreen anti-acetyl-lysine; with virally co-expressed GCN5 acetyltransferase | AID 651687 | inhibition, % at 15.6 µM | 350,000 tested, 0.17% active;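 active = every replicate shows inhibition of at least 40%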;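 also: 0% = neutral control wells and 100% = positive control wells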
Active calls of the source: *.

C[C@@H]1CN([C@@H](C)CO)C(=O)c2cc(NC(=O)Cc3ccccc3)ccc2O[C@@H](C)CCCCO[C@@H]1CN(C)S(=O)(=O)c1ccc(F)cc1 was read as rRNA inh HTS 3, Statin myotox sup 101*, Cneo AK release 0 and PGC1a acetyl inh 11.
`CO[C@H]1CN(C)C(=O)c2ccc(NC(=O)Nc3ccc(Cl)c(Cl)c3)cc2OC[C@H](C)NC[C@H]1C` gave SIRT5 block 100*, rRNA inh HTS -10, Statin myotox sup -26, Cneo AK release 50 and S100A4 MyoIIA -5.
For Cc1cc(CNC(=O)Cc2c(F)cccc2Cl)nn1C the results were SIRT5 block 23* and S100A4 MyoIIA 4.
`Brc1ccc(-c2csc(N/N=C/c3ccco3)n2)cc1` gave SIRT5 block -4, rRNA inh HTS -38*, Statin myotox sup 11, Cneo AK release 0, S100A4 MyoIIA 7 and PGC1a acetyl inh 16.
Cn1cnc(S(=O)(=O)N[C@H]2CC[C@H](CC(=O)Nc3ccc(-c4ccccc4)cc3)O[C@H]2CO)c1 was read as SIRT5 block 3, rRNA inh HTS -2, Statin myotox sup 3, Cneo AK release -6, S100A4 MyoIIA 0 and PGC1a acetyl inh 0.
C[C@@H]1CCCCO[C@H](CN(C)CC2CCCCC2)[C@H](C)CN([C@@H](C)CO)C(=O)c2cc(NS(=O)(=O)c3ccc(F)cc3)ccc2O1 was read as SIRT5 block 14, rRNA inh HTS -12, Statin myotox sup -249, Cneo AK release 2, S100A4 MyoIIA 2 and PGC1a acetyl inh -11.
For O=C(c1cc(-c2ccc(Br)cc2)nc2ccccc12)N1CCC1 the results were SIRT5 block -2, rRNA inh HTS -25*, Statin myotox sup 6, Cneo AK release -7, S100A4 MyoIIA -4 and PGC1a acetyl inh -6.
`CCNC(=O)C[C@H]1C=C[C@@H](NS(=O)(=O)c2ccc(F)cc2)[C@H](CO)O1` gave SIRT5 block 0, rRNA inh HTS 0, Statin myotox sup 3, Cneo AK release -2, S100A4 MyoIIA 4 and PGC1a acetyl inh -1.
NC(=O)COC(=O)CSc1cccc2cccc(Cl)c12 was read as SIRT5 block -2, rRNA inh HTS -29* and S100A4 MyoIIA 11.
`C[C@H]1CN([C@@H](C)CO)C(=O)Cc2cc(NS(=O)(=O)c3ccc(Cl)cc3)ccc2O[C@@H]1CN(C)Cc1ccc(C(=O)O)cc1` gave SIRT5 block -14, rRNA inh HTS 5, Statin myotox sup -28, S100A4 MyoIIA 1 and PGC1a acetyl inh 5.
Screening CC(=O)Nc1ccc(NC(=O)CSc2nnc(C3CC3)n2C)cc1 returned Statin myotox sup 127*, Cneo AK release 1 and PGC1a acetyl inh -7.
C[C@@H]1CN([C@H](C)CO)C(=O)c2cccc(NC(=O)c3ccc(-c4nccs4)cc3)c2O[C@@H]1CN(C)Cc1ccncc1 was read as SIRT5 block 4, rRNA inh HTS -5, Statin myotox sup -3, Cneo AK release -1, S100A4 MyoIIA -22 and PGC1a acetyl inh 1.
`O=C(C[C@H]1CC[C@H]2[C@@H](COC[C@@H](O)CN2C(=O)c2ccc(F)cc2)O1)N1CCCCC1` gave SIRT5 block 0, rRNA inh HTS 2, Statin myotox sup 17, Cneo AK release 4, S100A4 MyoIIA 3 and PGC1a acetyl inh 1.
Screening CC(=O)CCc1ccc(OCC(=O)Nc2cccc(S(=O)(=O)N(C)c3ccccc3)c2)cc1 returned SIRT5 block 17*, rRNA inh HTS -9, Statin myotox sup -7, Cneo AK release -1 and S100A4 MyoIIA 2.
`COc1ccc(CN2C(=O)CCC2(C)C(=O)NCc2cccnc2)c(OC)c1` (centres undefined) gave Statin myotox sup 92*, Cneo AK release 1 and PGC1a acetyl inh -11.
Screening CC(C)c1ccc2oc(=O)cc(CN3CCN(c4ccccc4)CC3)c2c1 returned Statin myotox sup 16, Cneo AK release 4 and PGC1a acetyl inh 8.
`O=C(C[C@H]1CC[C@H]2[C@@H](COC[C@@H](O)CN2C(=O)c2ccccc2F)O1)NCc1ccc(-c2ccccc2)cc1` gave SIRT5 block -1, rRNA inh HTS -3, Statin myotox sup -4, Cneo AK release -2, S100A4 MyoIIA 5 and PGC1a acetyl inh 7.
Cc1ccc(-n2c(C(C)C)nc3oc4ccccc4c(=O)c3c2=O)cc1 was read as SIRT5 block -4, rRNA inh HTS -32* and S100A4 MyoIIA -2.
Screening Cc1sc2ncnc(N3CCC(C(=O)NNC(=O)COc4cccc(C(F)(F)F)c4)CC3)c2c1C returned SIRT5 block -5, rRNA inh HTS -19* and S100A4 MyoIIA 0.
Screening Nc1nn(-c2ccccc2)c(N)c1N=Nc1cccc(F)c1 returned rRNA inh HTS -36*, Cneo AK release -3, S100A4 MyoIIA -3 and PGC1a acetyl inh 6.
O=C(/C=C/c1cn(-c2ccccc2)nc1-c1cccs1)NCCN1CCOCC1 was read as SIRT5 block -15, rRNA inh HTS -30*, Statin myotox sup -16, Cneo AK release -7, S100A4 MyoIIA -2 and PGC1a acetyl inh -5.
For C[C@H](CO)N1C[C@H](C)[C@H](CN(C)Cc2ccc(C(=O)Nc3ccccc3N)cc2)Oc2ccc(NC(=O)CCC(F)(F)F)cc2C1=O the results were SIRT5 block 7, rRNA inh HTS -2, Statin myotox sup 16, Cneo AK release 1, S100A4 MyoIIA 6 and PGC1a acetyl inh 5.
Screening O=C(C[C@@H]1C=C[C@@H](NS(=O)(=O)c2ccc(F)cc2)[C@H](CO)O1)NCc1ccncn1 returned SIRT5 block 7, rRNA inh HTS 0, Statin myotox sup -2, Cneo AK release 59, S100A4 MyoIIA 26 and PGC1a acetyl inh -7.
`O=C(C[C@H]1CC[C@H](NS(=O)(=O)c2cccc(F)c2)[C@@H](CO)O1)NCc1ccc2c(c1)OCO2` gave SIRT5 block 5, rRNA inh HTS 2, Statin myotox sup 13, Cneo AK release 23, S100A4 MyoIIA 105* and PGC1a acetyl inh -1.
`O=C(COCC(=O)N/N=C/c1ccccc1F)N/N=C/c1ccccc1F` gave SIRT5 block 5, rRNA inh HTS -1, Cneo AK release 0, S100A4 MyoIIA 0 and PGC1a acetyl inh -2.
`CN(CC(=O)Nc1cccc(F)c1)C(=O)CCCc1c[nH]c2ccccc12` gave SIRT5 block -1, rRNA inh HTS -26*, Statin myotox sup 8, Cneo AK release 0, S100A4 MyoIIA -2 and PGC1a acetyl inh 3.
For COc1ccc(S(=O)(=O)Nc2ccc3c(c2)C(=O)N([C@H](C)CO)C[C@H](C)[C@H](CN(C)C(=O)Nc2ccccc2)O3)cc1 the results were SIRT5 block 7, rRNA inh HTS -4, Statin myotox sup 0, Cneo AK release 90*, S100A4 MyoIIA 10 and PGC1a acetyl inh -2.
`Cc1ccc(OCCn2c(=S)[nH]c3c(N)ncnc32)cc1` gave SIRT5 block -5, rRNA inh HTS -37*, Statin myotox sup 4, Cneo AK release -2, S100A4 MyoIIA 33 and PGC1a acetyl inh 16.

From PubChem
